Experiment [1] can be described thus: reducers of endogenous Her2 protein level, primary screen, SKBR3 breast tumor cells, AlphaScreen, ATP viability (AID 461;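 active means Her2 level under about 52% in both replicate screens, with viability over 70% of control, limit read from the data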;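 on Her2 level: lower value means less Her2 protein in the cells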;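 on viability: percent of carrier control wells set as 100% viability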). The following applies: 18-24 h, measured here: SKBR3 viability, ATP luminescence, at 10 µM. A general note: In Alpha technology, singlet oxygen from a donor bead excites a nearby acceptor bead.
Experiment [2] has as its target Receptor tyrosine-protein kinase erbB-2 (Homo sapiens) (UniProt P04626). The description is as above. The following applies: 18-24 h, at 10 µM, stronger effect = lower value.
Experiment [3] can be described thus: SK-BR-3 cell growth inhibitors, pilot screen, 24 h, human (AID 572;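 active means viability at or below 10% of carrier control in both of two separate runs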;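 further: compound exposure lasted between 18 and 24 h rather than exactly 24 h; 100% = carrier-treated control wells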). To be noted: SK-BR-3 viability, CellTiter-Glo luminescence, at 10 µM, stronger effect = lower value.
Experiment [4] in a line: HUVEC growth inhibition – cell-based, human, primary screen (AID 575;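 active means viability at or below 30% in both replicate assays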;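 further: 100% = median of untreated cell wells with 0.1% DMSO on each plate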). The following applies: HUVEC proliferation, CellTiter-Glo luminescence, 72 h; at 10 µM; stronger effect = lower value. The procedure, abridged: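 Assay system: Primary human umbilical vein endothelial cells | Quantity: 1250 cells per well | Medium: Supplemented EBM, 2% fetal bovine serum | Detection: CellTiter-Glo luminescence measuring cellular ATP | Read-out: % viability vs DMSO wells | Plate: Collagen-coated 384-well format | Times: 72 h exposure, 37 °C, 5% CO2, 30 min RT equilibration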
On the technique in general: In ATP-based viability assays light output follows the ATP content of the culture.

Experiment [5] is described as follows: growth inhibitors of H69AR lung tumor, primary screen, human, duplicate replicates (AID 580).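 Further: 100% = mean luminescence of untreated wells and 0% = no signal.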 To be noted: H69AR lung tumor cells viability, ATP luminescence, 72 h; at 10 µM; stronger effect = lower value.
Experiment [6] can be described thus: reversal of MRP1-mediated doxorubicin resistance, pilot screen, H69AR cells, doxorubicin co-treatment (AID 601;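 active means viability loss from added drug above about 55%, and viability with drug at most 40%, in both replicates, limit read from the data, passing the limit was not always enough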). The following applies: CellTiter-Glo, 72 h, at 10 µM; for differential viability (reversal): stronger effect = higher value.
Experiment [7] is described as follows: 384-well plate pilot, post-Golgi transport modulator project, inhibition of yeast transport mutant growth (AID 636; in the data active means inhibition above about 31%). The following applies: absorbance 615 nm, about 18 h, stronger effect = higher value.
Experiment [8] in a line: growth suppression of yeast trafficking mutant, preliminary HTS, modulators of trafficking downstream of Golgi apparatus project, 1536-format plate, OD 615 nm (AID 637; in the data active means inhibition above about 30%). To be noted: yeast transport mutant growth, absorbance 615 nm, 18 h; stronger effect = higher value.
Setting [9] is: H69AR cells + 2 uM doxorubicin, measured here: viability with 2 uM doxorubicin, stronger effect = lower value.
Where [10] appears, read: H69AR cells, compound alone cytotoxicity.

Activity calls are given as the source filed them.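 How the source made its calls, unless noted: active means viability at or under a set limit in both replicates, limit being median viability minus 3 SD (cut at about 48% in these data, passing the limit was not always enough); inconclusive means at or under the limit in just one replicate; inactive means at or above the limit in both replicates.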

As usually defined, the viability is a read-out of living cells in per cent, often relative to untreated cells. One may read the inhibition as the drop in the measured response relative to a control, in per cent.

Chain of Receptor tyrosine-protein kinase erbB-2 (Homo sapiens) (P04626 whole entry, looked up): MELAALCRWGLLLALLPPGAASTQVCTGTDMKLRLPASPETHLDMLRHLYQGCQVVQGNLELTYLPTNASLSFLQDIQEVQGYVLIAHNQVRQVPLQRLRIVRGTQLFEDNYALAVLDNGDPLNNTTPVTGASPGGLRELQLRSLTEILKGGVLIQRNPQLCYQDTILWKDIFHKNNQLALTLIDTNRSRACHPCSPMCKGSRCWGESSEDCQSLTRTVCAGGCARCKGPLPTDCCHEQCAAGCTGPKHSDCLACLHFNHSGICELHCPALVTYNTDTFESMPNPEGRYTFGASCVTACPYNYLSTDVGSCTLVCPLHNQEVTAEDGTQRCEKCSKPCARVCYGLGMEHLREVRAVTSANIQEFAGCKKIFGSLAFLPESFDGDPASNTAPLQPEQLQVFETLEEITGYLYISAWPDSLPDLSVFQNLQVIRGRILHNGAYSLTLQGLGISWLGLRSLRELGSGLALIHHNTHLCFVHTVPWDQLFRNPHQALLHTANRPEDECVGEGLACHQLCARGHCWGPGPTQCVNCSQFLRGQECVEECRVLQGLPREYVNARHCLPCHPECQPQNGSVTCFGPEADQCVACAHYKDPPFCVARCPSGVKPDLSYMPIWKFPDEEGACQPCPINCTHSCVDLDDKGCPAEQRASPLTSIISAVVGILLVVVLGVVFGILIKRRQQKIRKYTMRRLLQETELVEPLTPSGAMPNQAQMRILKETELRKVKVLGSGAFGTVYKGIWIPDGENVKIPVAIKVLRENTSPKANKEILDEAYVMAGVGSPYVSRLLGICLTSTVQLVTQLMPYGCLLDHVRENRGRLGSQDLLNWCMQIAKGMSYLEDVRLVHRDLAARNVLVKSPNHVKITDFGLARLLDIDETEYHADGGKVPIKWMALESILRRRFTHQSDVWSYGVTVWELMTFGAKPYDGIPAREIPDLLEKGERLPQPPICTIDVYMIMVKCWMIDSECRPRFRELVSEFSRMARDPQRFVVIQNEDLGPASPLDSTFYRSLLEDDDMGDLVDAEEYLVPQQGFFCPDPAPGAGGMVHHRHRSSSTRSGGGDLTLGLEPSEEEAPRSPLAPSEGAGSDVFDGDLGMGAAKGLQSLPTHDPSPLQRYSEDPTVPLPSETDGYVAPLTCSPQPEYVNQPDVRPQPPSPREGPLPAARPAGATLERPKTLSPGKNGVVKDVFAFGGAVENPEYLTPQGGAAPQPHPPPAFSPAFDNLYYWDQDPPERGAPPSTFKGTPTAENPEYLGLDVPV

On to `CC(=O)N1CCN=C1SCc1ccc(Br)cc1`, for which the viability is 93% in experiment [1]; 93% (inactive) in experiment [3]; 71.9% (inactive) in experiment [4]; 87% (inactive) in experiment [5]; 83.7% in experiment [6] (setting [9]); 87% in experiment [6] (setting [10]). Moreover, the Her2 level in experiment [2] is 97.5% (inactive). Moreover, the differential viability (reversal) in experiment [6] (H69AR cells + 2 uM doxorubicin) is 3.28% (inactive). Further, the inhibition in experiment [7] is -1.03% (inactive); in experiment [8] it was 9% (inactive).

In the case of `C=CCOc1ccccc1/C=c1\sc2nc(=O)c(C)nn2c1=O`, the viability was 100% in experiment [1]; 100% (inactive) in experiment [3]; 85.1% (inactive) in experiment [4]; 72.6% (inactive) in experiment [5]; 83.1% in experiment [6] (setting [9]); 72.6% in experiment [6] (setting [10]). In experiment [2], the Her2 level was 84% (inactive). In addition, the differential viability (reversal) in experiment [6] (H69AR cells + 2 uM doxorubicin) was -10.6% (inactive). For the same molecule, the inhibition was -8.27% (inactive) in experiment [7] and 0.79% (inactive) in experiment [8].

As to `COc1ccccc1CNS(=O)(=O)c1ccc(NC(C)=O)cc1`, the viability is 94.5% in experiment [1]; 94.5% (inactive) in experiment [3]; 106% (inactive) in experiment [4]; 92.9% (inactive) in experiment [5]; 101% in experiment [6] (setting [9]); 92.9% in experiment [6] (setting [10]). Moreover, in experiment [2], the Her2 level was 84% (inactive). Besides, in experiment [6] (H69AR cells + 2 uM doxorubicin), the differential viability (reversal) was -7.69% (inactive). The inhibition in experiment [7] was -5.73% (inactive); in experiment [8] it was 2.22% (inactive).

Take `COc1ccc(C(CNC(=O)c2ccc(OCC3CCCO3)cc2)N2CCOCC2)cc1` (stereo not given): the viability is 90% in experiment [1]; 90% (inactive) in experiment [3]; 82.9% (inactive) in experiment [4]; 105% (inactive) in experiment [5]; 90.7% in experiment [6] (setting [9]); 105% in experiment [6] (setting [10]). The Her2 level in experiment [2] was 93.5% (inactive). Moreover, in experiment [6] (H69AR cells + 2 uM doxorubicin), the differential viability (reversal) is 13.8% (inactive). Besides, the inhibition in experiment [7] is -1.33% (inactive); in experiment [8], -2.42% (inactive).

Regarding `O=C(Nc1ccc(N2CCCCC2)cc1)c1ccc(F)cc1`, the viability in experiment [1] was 84%; in experiment [3], 84% (inactive); in experiment [4] it was 80% (inactive); in experiment [5] it was 83.1% (inactive); in experiment [6] (setting [9]) it was 78.8%; in experiment [6] (setting [10]), 83.1%. In addition, the Her2 level in experiment [2] is 106% (inactive). Besides, the differential viability (reversal) in experiment [6] (H69AR cells + 2 uM doxorubicin) was 4.35% (inactive). In addition, the values for the inhibition in experiment [7] and in experiment [8] were 1.79% (inactive) and -0.5% (inactive), respectively.

As for `COC(=O)[C@@H](NC(=O)NCc1ccccc1Cl)C(C)C`, the viability in experiment [1] was 95%; in experiment [3], 95% (inactive); in experiment [4], 84.9% (inactive); in experiment [5] it was 94.4% (inactive); in experiment [6] (setting [9]) it was 95.9%; in experiment [6] (setting [10]), 94.4%. Besides, the Her2 level in experiment [2] was 123% (inactive). Also, the differential viability (reversal) in experiment [6] (H69AR cells + 2 uM doxorubicin) is -1.47% (inactive). Further, the inhibition was -1.17% (inactive) in experiment [7] and -9.5% (inactive) in experiment [8].

Turning to `CN1C(=O)CC(C(=O)Nc2ccc(F)cc2)SC1=Nc1ccc2c(c1)OCO2` (stereo not given), the viability is 88% in experiment [1]; 88% (inactive) in experiment [3]; 95% (inactive) in experiment [4]; 82.5% (inactive) in experiment [5]; 79.6% in experiment [6] (setting [9]); 82.5% in experiment [6] (setting [10]). Moreover, the Her2 level in experiment [2] is 73% (inactive). In addition, the differential viability (reversal) in experiment [6] (H69AR cells + 2 uM doxorubicin) is 2.84% (inactive). The inhibition is -7.16% (inactive) in experiment [7] and 0.83% (inactive) in experiment [8].

As to `COc1ccccc1NC(=O)C1=C(C)Nc2nc(CCCO)nn2C1c1cccnc1` (stereo not given), the viability in experiment [1] was 132%; in experiment [3], 132% (inactive); in experiment [4] it was 95.7% (inactive); in experiment [5], 96.2% (inactive); in experiment [6] (setting [9]) it was 85.2%; in experiment [6] (setting [10]), 96.2%. Moreover, the Her2 level in experiment [2] is 94.5% (inactive). Further, the differential viability (reversal) in experiment [6] (H69AR cells + 2 uM doxorubicin) was 11% (inactive). The inhibition in experiment [7] is -6.36% (inactive); in experiment [8] it was -3.81% (inactive).

On to `COC(=O)Nc1sc2c(c1C(=O)N1CCOCC1)CCC(C)C2` (stereo not given), for which the viability in experiment [1] is 89.5%; in experiment [3], 89.5% (inactive); in experiment [4] it was 79.7% (inactive); in experiment [5] it was 93.9% (inactive); in experiment [6] (setting [9]) it was 95.6%; in experiment [6] (setting [10]), 93.9%. Further, in experiment [2], the Her2 level is 88.5% (inactive). Moreover, the differential viability (reversal) in experiment [6] (H69AR cells + 2 uM doxorubicin) is -1.66% (inactive). Moreover, the inhibition in experiment [7] was -2.89% (inactive); in experiment [8], 26% (inactive).

Consider `CC(=O)N1C(=O)N(C)C2C1N(C(C)=O)C(=O)N2C` (stereo not given), for which the viability in experiment [1] was 125%; in experiment [3], 125% (inactive); in experiment [4] it was 92.4% (inactive); in experiment [5], 93.5% (inactive); in experiment [6] (setting [9]), 95.1%; in experiment [6] (setting [10]) it was 93.5%. In experiment [2], the Her2 level is 104% (inactive). For the same molecule, in experiment [6] (H69AR cells + 2 uM doxorubicin), the differential viability (reversal) is -1.64% (inactive). Further, the inhibition in experiment [7] was -1.18% (inactive); in experiment [8], -6.45% (inactive).

For `CCC1Oc2ccc(C)cc2N(CC(=O)N(Cc2cccnc2)Cc2ccc(C)o2)C1=O` (stereo not given), the viability in experiment [1] was 93%; in experiment [3] it was 93% (inactive); in experiment [4], 83.7% (inactive); in experiment [5], 74.8% (inactive); in experiment [6] (setting [9]), 33.7%; in experiment [6] (setting [10]), 74.8%. In addition, in experiment [2], the Her2 level is 84% (inactive). For the same molecule, in experiment [6] (H69AR cells + 2 uM doxorubicin), the differential viability (reversal) was 41.1% (inactive). The inhibition in experiment [7] was -6.27% (inactive); in experiment [8], 6.56% (inactive).

For `O=c1ccc2cc3c([nH]c4ccc(Br)cc43)oc-2c1O`, the viability in experiment [1] was 146%; in experiment [3], 146% (inactive); in experiment [4], 91.7% (inactive); in experiment [5] it was 78.3% (inactive); in experiment [6] (setting [9]), 82.1%; in experiment [6] (setting [10]) it was 78.3%. In addition, the Her2 level in experiment [2] was 87% (inactive). In addition, in experiment [6] (H69AR cells + 2 uM doxorubicin), the differential viability (reversal) was -3.78% (inactive). Also, the inhibition in experiment [7] is -4.16% (inactive); in experiment [8], -3.81% (inactive).

`Cc1cc(C)n(-c2nnc(C)n2/N=C/c2ccco2)n1`: the viability is 108% in experiment [1]; 108% (inactive) in experiment [3]; 93.1% (inactive) in experiment [4]; 96.1% (inactive) in experiment [5]; 91% in experiment [6] (setting [9]); 96.1% in experiment [6] (setting [10]). Also, in experiment [2], the Her2 level is 91% (inactive). Also, the differential viability (reversal) in experiment [6] (H69AR cells + 2 uM doxorubicin) was 5.14% (inactive). The values for the inhibition in experiment [7] and in experiment [8] were -6.27% (inactive) and -2.3% (inactive), respectively.

`CCN(Cc1cc2cc(OC)ccc2[nH]c1=O)C(=O)Cc1ccc(OC)cc1`: the viability is 91% in experiment [1]; 91% (inactive) in experiment [3]; 96.5% (inactive) in experiment [4]; 88.2% (inactive) in experiment [5]; 81.9% in experiment [6] (setting [9]); 88.2% in experiment [6] (setting [10]). Further, in experiment [2], the Her2 level is 87.5% (inactive). Further, the differential viability (reversal) in experiment [6] (H69AR cells + 2 uM doxorubicin) was 6.29% (inactive). In addition, the inhibition in experiment [7] is -0.66% (inactive); in experiment [8] it was -3.44% (inactive).

Consider `COCCn1c(SCC(=O)Nc2sc(C)c(C)c2C#N)nnc1C(C)C`, for which the viability is 98% in experiment [1]; 98% (inactive) in experiment [3]; 96% (inactive) in experiment [4]; 89.6% (inactive) in experiment [5]; 92.8% in experiment [6] (setting [9]); 89.6% in experiment [6] (setting [10]). Moreover, the Her2 level in experiment [2] is 92.5% (inactive). The differential viability (reversal) in experiment [6] (H69AR cells + 2 uM doxorubicin) was -3.22% (inactive). Also, the inhibition in experiment [7] is -0.13% (inactive); in experiment [8] it was -4.35% (inactive).

Source of the values: PubChem BioAssay.
